Converted amounts (≈) assume the structure as drawn.
What was measured:
[1] = system: Mycobacterium tuberculosis; experiment: Antimycobacterial activity Mycobacterium tuberculosis H37Rv after 6 days by MTT colorimetric assay; format: functional, organism-based; settings: 144 h
[2] = biological target: T1, Enoyl-[acyl-carrier-protein] reductase [NADH] (Mycobacterium tuberculosis) (UniProt P9WGR1); experiment: Inhibition of Mycobacterium tuberculosis InhA using 2-trans-decenoyl-CoA as substrate at 100 uM after 5 mins by spectrophotometry
T1 sequence (whole entry): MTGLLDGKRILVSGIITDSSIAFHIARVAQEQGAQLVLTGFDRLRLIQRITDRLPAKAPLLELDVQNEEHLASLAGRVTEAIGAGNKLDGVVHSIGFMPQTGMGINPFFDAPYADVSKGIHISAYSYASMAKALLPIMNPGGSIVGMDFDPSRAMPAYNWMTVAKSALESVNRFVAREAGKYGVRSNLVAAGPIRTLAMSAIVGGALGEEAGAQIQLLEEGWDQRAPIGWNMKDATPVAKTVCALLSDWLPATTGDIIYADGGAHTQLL
Method in brief: (§1)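 Recombinant M. tuberculosis InhA expressed in E. coli (70 nM) was pre-incubated with NADH and compound in 30 mM PIPES, 150 mM NaCl, pH 6.8, 25 °C, with 0.5% final DMSO. Substrate was 2-trans-decenoyl-CoA. Activity was followed as the decrease in A340; initial rates gave % inhibition versus control. Run in triplicate.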

[3] = biological target: T1, Enoyl-[acyl-carrier-protein] reductase [NADH] (Mycobacterium tuberculosis); experiment: Inhibition of Mycobacterium tuberculosis InhA using 2-trans-decenoyl-CoA as substrate at 30 uM after 5 mins by spectrophotometry; method in brief: as §1

| Compound | MIC [1] [µM] | inhibition [2] [%] | inhibition [3] [%] | IC50 [1] [µM] |
| --- | --- | --- | --- | --- |
| CCCCCCCCCCCCOc1cccc(C2(O)NC(=O)c3cnccc32)c1 (racemic) | 156 (≈ 64 µg/mL) | 27 | 12 |  |
| CCCCCCCCCCCCc1cccc(C2(O)NC(=O)c3cnccc32)c1 (racemic) | 9.8 (≈ 3.87 µg/mL) |  |  | 7 |
| CCCCCCCCCCCCCCCCCCOc1cccc(C2(O)NC(=O)c3cnccc32)c1 (racemic) | 25 (≈ 12.4 µg/mL) | 67 | 28 | 12 |
| CCCCCCCCOc1cccc(C2(O)NC(=O)c3cnccc32)c1 (racemic) | 250 (≈ 88.6 µg/mL) | 12 |  |  |
| CCCCCCCCCCCCOc1ccc(C2(O)NC(=O)c3cnccc32)cc1 (racemic) | > 100 | 16 | 1 |  |
| CCCCCCCCCCCCOc1ccccc1C1(O)NC(=O)c2cnccc21 (racemic) | > 100 | 0 | 0 |  |
| CCCCCCCCCCCCOc1cccc(C2(OC)NC(=O)c3cnccc32)c1 (racemic) | 25 (≈ 10.6 µg/mL) | 0 |  | 10 |
| CCCCCCCCCCCCSc1cccc(C2(O)NC(=O)c3cnccc32)c1 (racemic) | 12.5 (≈ 5.33 µg/mL) | 66 | 15 | 6.5 |
| CCCCCCCCCCCCCCCCCCSc1cccc(C2(O)NC(=O)c3cnccc32)c1 (racemic) | > 100 |  | 26 |  |
| CCCCCCCCCCCCNc1cccc(C2(O)NC(=O)c3cnccc32)c1 (racemic) | > 100 | 9 | 1 |  |
| CCCCCCCCCCCCN1C(=O)c2cnccc2C1(O)c1ccccc1 (racemic) | 12.5 (≈ 4.93 µg/mL) | 13 | 0 | 4.5 |
| CCCCCCCCCCCCCCC1(O)NC(=O)c2cnccc21 (racemic) | > 100 | 10 |  |  |
| CCCCCCCCCCCCOC1(c2ccccc2)NC(=O)c2cnccc21 (racemic) | 25 (≈ 9.86 µg/mL) |  | 20 | 9.5 |
| O=C(O)c1cn(C2CC2)c2cc(N3CCNCC3)c(F)cc2c1=O [CIPROFLOXACIN] | 2.5 (≈ 0.828 µg/mL) |  |  |  |
| NNC(=O)c1ccncc1 [ISONIAZID] | 0.6 (≈ 0.0823 µg/mL) |  |  |  |

— ChEMBL document CHEMBL1914444, “Chemical synthesis, biological evaluation and structure-activity relationship analysis of azaisoindolinones, a novel class of direct enoyl-ACP reductase inhibitors as potential antimycobacterial agents” (Bioorg Med Chem, 2011)
